Screening results (PubChem)
An excerpt weighted towards active compounds, which were near 5.1% of everything screened.
STAT1 activator: increases IFN-gamma driven STAT1 reporter signal | AID 932 | activation (% of control), % at 5.5 µM | NIH 3T3 STAT1-luciferase reporter, luminescence; 100% = IFN-gamma alone, no compound | 200,000 compounds, 2.6% hits;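 active = activation above the screen-wide mean activation plus 3 SD, cut at about 130% in these data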;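 also: raw ratio to IFN-gamma control signal so 100% means no change and 0% no light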
STAT3 activator: increases IL-6 driven STAT3 reporter signal; 190,000 compounds, 0.91% hits; AID 871; U3A cells, IL-6 STAT3-luciferase reporter, luminescence; 100% = signal with IL-6 EC80 alone; activation (% of control), % at 5.6 µM;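 active = activation above the screen-wide mean of compound activation plus 3 SD, cut at about 130% in these data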;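 also: 0% = background luminescence of wells with medium and substrate only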
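Material: human U3A cells carrying STAT3-luciferase construct. Measured by: reporter luminescence signal. Timing: compound 1 h, then IL-6 6 h at 37 °C.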
NF-kB expr up: compounds increasing NF-kB expression in human neuronal cells; NF-kB reporter expression; stronger effect = higher value; fold change at 12.5 µM; 190,000 compounds, 1.6% hits; AID 1239; in the data active = fold change above about 3.3
STAT3 blocker: reduces IL-6 driven STAT3 reporter signal. 190,000 compounds, 0.89% hits. inhibition, % at 5.5 µM. U3A cells, IL-6 STAT3-luciferase reporter, luminescence; host cell line lacks STAT1;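 active = inhibition above the mean inhibition across all screened compounds plus 3 SD, cut at about 44% in these data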;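 also: 0% = DMSO only wells and 100% = 100 µM nifuroxazide control wells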
STAT1 blocker: inhibitors of IFN-gamma induced STAT1 signaling. NIH 3T3 STAT1-luciferase reporter, luminescence. inhibition, % at 5.5 µM. 200,000 compounds, 0.35% hits. AID 920;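 active = inhibition above a set limit, the mean inhibition across all tested compounds plus 3 SD, cut at about 34% in these data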;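 also: 0% = IFN-gamma with DMSO and 100% = IFN-gamma with 300 µM nifuroxazide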
APP 5'UTR act: APP 5'UTR luciferase reporter activation; 190,000 compounds, 1% hits; activation, % at 2 µM; SH-SY5Y APP 5'UTR luciferase reporter, luminescence; zero percent = DMSO vehicle wells;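 active = activation above a set limit, based on mean plus 3 SD of controls, cut at about 140% in these data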
Numbers without * were called inactive; / = not tested or not shown.

SMILES | STAT1 activator | STAT3 activator | NF-kB expr up | STAT3 blocker | STAT1 blocker | APP 5'UTR act
CN1C(=O)C(Cc2c[nH]c3ccccc23)C(=O)N(C)C1=O | 92 | 159* | 1.2 | -66 | 9 | 10
O=C(c1cc(S(=O)(=O)N2CCC3(CC2)OCCO3)ccc1F)N1CCC2(CC1)OCCO2 | 100 | 89 | 1.2 | 14 | 1 | 18
COC(=O)CCCCC1SCC(NC(=O)c2ccccc2)C1Cl (configuration not stated) | 96 | 91 | 0.94 | 14 | 2 | 11
COc1ccc(CCn2c(O)c(C=NCc3ccc4c(c3)OCO4)c(=O)[nH]c2=O)cc1OC | 143* | 117 | 1 | -17 | -47 | 15
O=C(COc1ccccc1)N1CCN(Cc2c[nH]c3ccccc23)CC1 | 96 | 125 | 1.1 | -22 | 5 | -3
CC(/C=N/NC(=O)c1n[nH]c2c1CCC2)=C\c1ccccc1 | 122 | 127 | 6.9* | -32 | -24 | -94
COc1ccc(OCC(=O)N2CCN(Cc3c[nH]c4ccccc34)CC2)cc1 | 94 | 135* | 1 | -35 | 6 | -9
Cc1cc(C(=O)N=Nc2c(O)n(C)c3ccccc23)c(C)o1 | 129* | 90 | 2.2 | 11 | -33 | 76
O=C(Nc1ccc(Br)cc1)c1nn(C23CC4CC(CC(C4)C2)C3)cc1Br | 102 | 107 | 1.6 | 2 | -3 | 0
Cn1cccc1/C=C1/C(=O)NC(=O)N(Cc2ccccc2)C1=O | 106 | 135* | 3 | -38 | -7 | -25
C=CCN1C(=O)NC(=O)/C(=C/c2ccc(N(C)C)c(Br)c2)C1=O | 97 | 92 | 1.6 | 13 | 1 | 11
O=C1NC(=O)C2=Cc3ccc(O)cc3OC2(O)N1 (configuration not stated) | 103 | 106 | 1 | -5 | -4 | -13
CN1CCN(C(=O)COc2ccc(-c3nc4ccccc4s3)cc2)CC1 | 55 | 28 | 4.3* | 85* | 49* | 135*
c1ccc2c(CCNC3CCCCC3)c[nH]c2c1 | 93 | 98 | 1.2 | 5 | 7 | 9
OC(CCNCCc1c[nH]c2ccccc12)C(F)(F)Cl (configuration not stated) | 94 | 103 | 0.95 | -3 | 5 | -10
CN1CC(C(=O)c2ccccc2)C(C(=O)c2ccccc2)C1 (configuration not stated) | 125 | 109 | 4.3* | -3 | -28 | 82
N#CSCC(=O)N1c2ccccc2CCc2ccccc21 | 96 | 101 | 1.1 | -1 | 5 | -19
CC(C)C/C(=N/O)c1c[nH]c2ccccc12 | 93 | 134* | 0.91 | -32 | 8 | /
CNC(=O)c1cccn(Cc2ccc(C(F)(F)F)cc2)c1=O | 65 | 64 | 2.2 | 46* | 37* | -5
Cc1cc(C)cc(N2C(=O)NC(=O)/C(=C\C=C\c3ccco3)C2=O)c1 | 97 | 102 | 1 | -3 | 3 | -46
CCN1CCN(Cc2nnnn2C(C)(C)C)CC1 | 96 | 99 | 0.95 | 8 | 4 | 9
COc1ccc(-c2cc(=Nc3cccc(C(=O)O)c3)c3cc(C)ccc3o2)cc1 | 136* | 90 | 2.2 | 19 | -42 | 139*
COc1ccc(C)cc1NC(=O)c1c(C)nn(Cc2ccccc2)c1Cl | 99 | 90 | 1.2 | 8 | 1 | 14
O/N=C/c1c[nH]c2ccccc12 | 98 | 127 | 1.1 | -27 | 2 | -4
NCCc1nc2ccccc2s1 | 97 | 133* | 1.1 | -33 | 5 | 3
SMILES | STAT1 activator | STAT3 activator | NF-kB expr up | STAT3 blocker | STAT1 blocker | APP 5'UTR act
O=C1Nc2ccccc2/C1=C/c1cnc[nH]1 | 117 | 58 | 0.6 | 57* | -19 | 1
O=C(c1ccc(Br)cc1)C12CN3CN(CN(C3)C1)C2 | 103 | 97 | 14* | 5 | -5 | 24
CC(C)NS(=O)(=O)c1ccc(OCC(=O)N2CCN(C)CC2)cc1 | 99 | 98 | 1.2 | 11 | 1 | -4
O=c1c2ccccc2nc(CSc2ncnc3nc[nH]c23)n1-c1ccccc1 | 104 | 99 | 3.9* | 6 | -4 | 6
CCN(CC)C(=O)c1ccc(NC(=O)Nc2ccccc2F)cc1 | 42 | 32 | 1.6 | 86* | 62* | 121
O=P(C(c1ccc2c(c1)OCO2)N1CCOCC1)(N1CCOCC1)N1CCOCC1 (configuration not stated) | 99 | 105 | 1.1 | -3 | 1 | 5
